{"data": "Published values collected from several papers", "target": "Activated CDC42 kinase 1 (TNK2, Homo sapiens, UniProt Q07912)", "note": "Protocols differ between the studies behind these lines."}
{"Structure (SMILES)": "CN1CC[C@H](c2c(O)cc(O)c3c(=O)cc(-c4ccccc4Cl)oc23)[C@H](O)C1", "test": "cell-free assay, competition with immobilised ligand", "setting": "10 µM", "remaining binding [%]": 74}
{"Structure (SMILES)": "C[C@@H]1CCN(c2nccc(-c3cnn4ncccc34)n2)C1", "test": "binding", "setting": "1 µM", "remaining binding [%]": 100}
{"Structure (SMILES)": "CNC(=O)c1ccc(Nc2ncc(C(F)(F)F)c(NCc3nccnc3N(C)S(C)(=O)=O)n2)cc1", "test": "cell-free assay, competition with immobilised ligand", "setting": "0.1 µM", "remaining binding [%]": 100}
{"Structure (SMILES)": "CN(C)c1ncc(F)c(-c2cnn3ncccc23)n1", "test": "binding", "setting": "1 µM", "remaining binding [%]": 77}
{"Structure (SMILES)": "COC(=O)Nc1nc2cc(C(=O)c3ccccc3)ccc2[nH]1", "test": "cell-free assay, competition with immobilised ligand", "setting": "0.1 µM", "remaining binding [%]": 100}
{"Structure (SMILES)": "COc1cccc(CNC(=O)c2nc3scc(COCc4ccc(C(=O)O)cc4)c3c(=O)[nH]2)c1", "test": "cell-free assay, competition with immobilised ligand", "setting": "1 µM", "remaining binding [%]": 89.6}
{"Structure (SMILES)": "Cc1cnc(Nc2ccc(C(=O)N3CCC(N4CCCC4)CC3)cc2)nc1-c1cc2ccccc2s1", "test": "binding, competition with immobilised ligand", "setting": "1 µM", "remaining binding [%]": 10}
{"Structure (SMILES)": "Cc1cnn2ncc(-c3ccnc(N(C)C)n3)c2c1", "test": "binding", "setting": "1 µM", "remaining binding [%]": 100}
{"Structure (SMILES)": "CNCc1ccccc1-c1csc([C@@H](C)Nc2nc(C)nc3cc(OC)c(OC)cc23)c1", "test": "cell-free assay, competition with immobilised ligand", "setting": "1 µM", "remaining binding [%]": 100}
{"Structure (SMILES)": "COc1cnc(Nc2cccc(S(N)(=O)=O)c2)nc1N1CCN(c2ccccc2)CC1", "test": "binding, competition with immobilised ligand", "setting": "1 µM", "remaining binding [%]": 97}
{"Structure (SMILES)": "COc1cc(-c2cn(C3CCc4c(F)cccc4N(CC(F)(F)F)C3=O)nn2)ccc1-n1cnc(C)c1 (stereo not shown)", "test": "cell-free assay, competition with immobilised ligand", "setting": "1 µM", "remaining binding [%]": 100}
{"Structure (SMILES)": "Cc1nc(Nc2ncc(C(=O)Nc3c(C)cccc3Cl)s2)cc(N2CCN(CCO)CC2)n1", "test": "cell-free assay, competition with immobilised ligand", "setting": "10 µM", "remaining binding [%]": 0}
{"Structure (SMILES)": "c1cncc(-c2cccc(Nc3nccc(NC4CCCCC4)n3)c2)c1", "test": "binding, competition with immobilised ligand", "setting": "10 µM", "remaining binding [%]": 43}
{"Structure (SMILES)": "O=C(c1ccc(Nc2ncc(Cl)c(-c3cc4ccccc4s3)n2)cc1)N1CCC(N2CCCC2)CC1", "test": "binding, competition with immobilised ligand", "setting": "1 µM", "remaining binding [%]": 54}
{"Structure (SMILES)": "c1ccc(N2CCN(Cc3nc4ccccc4[nH]3)CC2)nc1", "test": "binding, competition with immobilised ligand", "setting": "1 µM", "remaining binding [%]": 100}
{"Structure (SMILES)": "Cc1c(-c2ccccc2)oc2c(C(=O)OCCN3CCCCC3)cccc2c1=O", "test": "cell-free assay, competition with immobilised ligand", "setting": "0.1 µM", "remaining binding [%]": 100}
{"Structure (SMILES)": "CN(C)C(=O)Cn1cc(-c2nc(C3(c4ccc(-c5cnc(N)nc5)cc4)CC3)no2)cn1", "test": "cell-free assay, competition with immobilised ligand", "setting": "1 µM", "remaining binding [%]": 96}
{"Structure (SMILES)": "CCN(CC)Cc1cc(Nc2ccnc3cc(Cl)ccc23)ccc1O", "test": "cell-free assay, competition with immobilised ligand", "setting": "10 µM", "remaining binding [%]": 100}
{"Structure (SMILES)": "CCN1CCN(Cc2ccc(C(=O)Nc3ccc(C)c(Oc4ccc5c(c4)CC(=O)N5)c3)cc2C(F)(F)F)CC1", "test": "binding, competition with immobilised ligand", "setting": "1 µM", "remaining binding [%]": 100}
{"Structure (SMILES)": "CCC(=O)N[C@H]1CC[C@@H](C(=O)N(C)c2ccc(-c3nc4ccccc4o3)cc2)C1", "test": "cell-free assay, competition with immobilised ligand", "setting": "1 µM", "remaining binding [%]": 84}
{"Structure (SMILES)": "c1cnn2ncc(-c3ccnc(N4CCC45COC5)n3)c2c1", "test": "binding", "setting": "1 µM", "remaining binding [%]": 74}
{"Structure (SMILES)": "CNC(=O)c1cc(Oc2ccc(NC(=O)Nc3ccc(Cl)c(C(F)(F)F)c3)cc2)ccn1", "test": "cell-free assay, competition with immobilised ligand", "setting": "0.1 µM", "remaining binding [%]": 100}
